Experimental data from article PMC10905627 (Oncogene, 2018).
Where two headings read alike, the source gives them in different places. Peptide text beside a SMILES is read from it. * marks the point of attachment. Cbz = O=C(OCc1ccccc1)*; CH2F = FC*

Legend:
[1] = Metabolic stability in mouse liver microsomes; assay type: in vitro ADME
H1299 lung cancer cells = assay: Cell viability; assay type: cell-based, human; details: for cell death, JL5 compared with DMH2: H1299, 2.5 μM, 3 days; for effect on JL5-induced cell death: H1299, pretreated 1 h, then JL5 3 days
[2] = LCMS of stored solid sample; assay type: physicochemical; details: stored as a solid in a desiccator for 4 months
[3] = cited from earlier work
ALK2/ACVR1 [4] = target: T1, ALK2/ACVR1 (Homo sapiens, UniProt Q04771); details: read-out: IC50 ALK2/ACVR1; previously reported; cited from earlier work
T1 sequence (Q04771 21-509): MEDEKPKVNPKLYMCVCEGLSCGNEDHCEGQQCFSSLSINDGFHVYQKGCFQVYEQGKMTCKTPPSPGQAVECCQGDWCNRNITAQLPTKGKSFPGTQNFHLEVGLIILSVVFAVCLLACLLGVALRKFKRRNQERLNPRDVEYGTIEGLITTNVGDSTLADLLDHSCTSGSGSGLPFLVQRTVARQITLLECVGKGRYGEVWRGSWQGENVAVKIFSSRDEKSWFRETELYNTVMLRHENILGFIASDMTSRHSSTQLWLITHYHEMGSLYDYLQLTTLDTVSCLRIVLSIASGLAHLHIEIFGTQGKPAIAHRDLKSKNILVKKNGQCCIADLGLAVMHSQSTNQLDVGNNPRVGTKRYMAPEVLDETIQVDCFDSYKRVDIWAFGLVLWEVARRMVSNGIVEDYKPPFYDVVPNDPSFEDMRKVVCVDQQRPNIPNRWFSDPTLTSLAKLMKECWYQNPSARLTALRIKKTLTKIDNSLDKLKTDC

ALK3/BMPR1A [5] = target: T2, ALK3/BMPR1A (Homo sapiens, UniProt P36894); details: read-out: IC50 ALK3/BMPR1A; previously reported; cited from earlier work
T2 sequence (P36894 24-532): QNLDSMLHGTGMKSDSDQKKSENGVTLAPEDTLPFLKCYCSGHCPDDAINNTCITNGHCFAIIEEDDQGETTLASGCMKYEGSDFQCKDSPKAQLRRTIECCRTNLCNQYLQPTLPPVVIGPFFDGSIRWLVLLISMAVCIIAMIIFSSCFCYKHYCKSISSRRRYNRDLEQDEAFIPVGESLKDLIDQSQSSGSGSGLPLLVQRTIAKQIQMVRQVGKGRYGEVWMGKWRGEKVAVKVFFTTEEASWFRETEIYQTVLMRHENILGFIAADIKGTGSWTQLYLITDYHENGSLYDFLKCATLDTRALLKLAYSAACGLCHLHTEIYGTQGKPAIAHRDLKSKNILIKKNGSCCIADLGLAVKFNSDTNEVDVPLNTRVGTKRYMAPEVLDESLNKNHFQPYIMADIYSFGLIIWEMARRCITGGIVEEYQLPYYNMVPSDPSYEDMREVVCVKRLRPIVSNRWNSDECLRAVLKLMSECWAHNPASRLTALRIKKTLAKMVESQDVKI

ALK6/BMPR1B [6] = target: T3, ALK6/BMPR1B (Homo sapiens, UniProt O00238); details: read-out: IC50 ALK6/BMPR1B; previously reported; cited from earlier work
T3 sequence (O00238 14-502): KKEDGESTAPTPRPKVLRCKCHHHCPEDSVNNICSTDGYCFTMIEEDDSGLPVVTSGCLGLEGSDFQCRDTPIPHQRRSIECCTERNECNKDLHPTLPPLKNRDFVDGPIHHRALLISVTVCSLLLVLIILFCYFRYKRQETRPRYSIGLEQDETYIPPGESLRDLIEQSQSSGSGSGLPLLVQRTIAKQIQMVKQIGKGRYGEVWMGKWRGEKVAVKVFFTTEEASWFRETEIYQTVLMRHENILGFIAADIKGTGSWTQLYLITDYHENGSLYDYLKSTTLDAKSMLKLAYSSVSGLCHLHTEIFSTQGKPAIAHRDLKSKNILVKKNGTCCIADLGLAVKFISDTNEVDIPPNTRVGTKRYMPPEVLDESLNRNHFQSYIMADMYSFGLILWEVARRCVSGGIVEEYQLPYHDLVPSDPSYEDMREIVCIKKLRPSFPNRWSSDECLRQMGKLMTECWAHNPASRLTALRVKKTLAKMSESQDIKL

BMPR2 [7] = target: T4, BMPR2 (Homo sapiens, UniProt Q13873); details: read-out: IC50 BMPR2; previously reported; cited from earlier work
T4 sequence (Q13873 27-1038): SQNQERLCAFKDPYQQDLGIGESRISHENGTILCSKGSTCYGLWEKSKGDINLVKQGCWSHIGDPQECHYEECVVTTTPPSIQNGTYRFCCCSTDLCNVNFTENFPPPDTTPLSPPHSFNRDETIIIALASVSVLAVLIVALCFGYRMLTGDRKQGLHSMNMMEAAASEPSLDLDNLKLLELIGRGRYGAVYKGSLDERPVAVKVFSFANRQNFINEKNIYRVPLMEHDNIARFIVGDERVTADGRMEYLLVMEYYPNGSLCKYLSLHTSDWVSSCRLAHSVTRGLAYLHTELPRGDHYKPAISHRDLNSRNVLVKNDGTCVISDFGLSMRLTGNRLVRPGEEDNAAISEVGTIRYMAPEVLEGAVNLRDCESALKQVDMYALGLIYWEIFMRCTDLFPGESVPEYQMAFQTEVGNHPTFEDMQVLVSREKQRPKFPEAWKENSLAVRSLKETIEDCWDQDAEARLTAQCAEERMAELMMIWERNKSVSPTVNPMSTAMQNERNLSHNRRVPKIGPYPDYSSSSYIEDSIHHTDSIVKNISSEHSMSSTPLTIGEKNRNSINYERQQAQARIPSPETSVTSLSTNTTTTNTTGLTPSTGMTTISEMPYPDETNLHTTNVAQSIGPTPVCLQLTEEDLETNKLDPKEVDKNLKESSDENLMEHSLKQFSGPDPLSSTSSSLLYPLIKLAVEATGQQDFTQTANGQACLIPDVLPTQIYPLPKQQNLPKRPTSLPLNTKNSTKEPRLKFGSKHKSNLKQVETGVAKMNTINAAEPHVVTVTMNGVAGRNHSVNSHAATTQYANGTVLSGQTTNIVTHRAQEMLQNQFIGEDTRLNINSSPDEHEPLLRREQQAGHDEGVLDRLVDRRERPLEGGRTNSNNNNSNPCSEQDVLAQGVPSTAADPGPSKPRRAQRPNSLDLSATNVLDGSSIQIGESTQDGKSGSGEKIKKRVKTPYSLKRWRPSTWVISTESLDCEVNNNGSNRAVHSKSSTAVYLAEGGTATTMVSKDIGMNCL

[8] = system: Id1, TAK1, XIAP in H1299 tumors; details: similar doses; cited from earlier work
[9] = Pharmacokinetics in BALB/c mice; assay type: in vivo, mouse
ALK2/ACVR1 [10] = target: T1, ALK2/ACVR1; assay: IC50 kinase assay ALK2; assay type: biochemical; details: ATP 10 μM
ALK3/BMPR1A [11] = target: T2, ALK3/BMPR1A; assay: IC50 kinase assay ALK3; assay type: biochemical; details: ATP 10 μM
ALK6/BMPR1B [12] = target: T3, ALK6/BMPR1B; assay: IC50 kinase assay ALK6; assay type: biochemical; details: ATP 10 μM
BMPR2 [13] = target: T4, BMPR2; assay: IC50 kinase assay BMPR2; assay type: biochemical
[14] = Toxicity studies in NSG mice; assay type: in vivo
Id1 promoter = assay: Id1-luciferase reporter assay in H1299 cells; assay type: cell-based, human; details: H1299 cells stably expressing reporter, 48 h
Procedure, shortened: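 H1299 cells stably carrying an Id-1 promoter–luciferase reporter were exposed to test compound for 48 h. Cells were then lysed and luminescence read on a luminometer. The experiment was run twice.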

A549 cells = assay: Cell growth A549; assay type: cell-based, human; details: A549, activating K-Ras mutation
Procedure, shortened: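 A549 cells grown in DMEM with 5% FBS, seeded in six-well plates and exposed to test compound from the following day for the set time. Live and dead cells were counted on a Vi-CELL analyser by trypan blue exclusion, 500 cells per sample.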

H1299 cells [15] = assay: Annexin V / 7-AAD staining; assay type: cell-based, human; details: H1299, 2.5 μM, 48 h, vs DMSO
Procedure, shortened: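 H1299 cells in six-well plates exposed to DMSO or test compound at 2.5 μM for 48 h. They were then stained with labeled Annexin V and 7-AAD per kit instructions and analysed by flow cytometry. 7-AAD-positive, Annexin V-negative cells counted as necrotic. Experiments run at least 3 times.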

H1299 cells [16] = assay: TUNEL assay; assay type: cell-based, human; details: H1299, 24 h
[17] = system: caspase-3, PARP in H1299 cells; assay: Western blot of activated caspase-3 and PARP; assay type: cell-based, human; details: H1299, 3 days
Procedure, shortened: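 H1299 cells treated with test compound, and total protein quantified by BCA. Lysates separated by SDS-PAGE onto nitrocellulose and blocked at least 2 h. Probed overnight at 4 °C with rabbit monoclonal anti-activated caspase-3 and anti-PARP, with actin or GAPDH as loading control. Secondary antibody 1 h at room temperature, then enhanced chemiluminescence detection.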

H1299 tumors [18] = assay: H1299 tumor xenografts in NSG mice without immune cells; assay type: in vivo, mouse
H1299 tumors [19] = assay: H1299 tumor xenografts in humanized NSG mice; assay type: in vivo, mouse
[20] = system: Id1, TAK1, XIAP in H1299 tumors; assay: Western blot of BMP downstream targets in H1299 tumor xenografts; assay type: in vivo, mouse; details: NSG mice, 4 days
Procedure, shortened: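 Xenografts made by intradermal flank injection of 2 million H1299 cells into NSG mice. At about 4 mm × 4 mm, mice received test compound at 3 or 10 mg/kg twice daily, or DMSO, for four days. Tumor protein (BCA-quantified) run on SDS-PAGE and blotted to nitrocellulose. Probed with anti-Id1, anti-pTAK1 and anti-XIAP (primary overnight at 4 °C), then ECL detection.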

ALK5/TGFβR1 = target: T5, ALK5/TGFβR1 (Homo sapiens, UniProt P36897); details: read-out: IC50 ALK5/TGFβR1; ATP 10 μM
T5 sequence (P36897 34-503): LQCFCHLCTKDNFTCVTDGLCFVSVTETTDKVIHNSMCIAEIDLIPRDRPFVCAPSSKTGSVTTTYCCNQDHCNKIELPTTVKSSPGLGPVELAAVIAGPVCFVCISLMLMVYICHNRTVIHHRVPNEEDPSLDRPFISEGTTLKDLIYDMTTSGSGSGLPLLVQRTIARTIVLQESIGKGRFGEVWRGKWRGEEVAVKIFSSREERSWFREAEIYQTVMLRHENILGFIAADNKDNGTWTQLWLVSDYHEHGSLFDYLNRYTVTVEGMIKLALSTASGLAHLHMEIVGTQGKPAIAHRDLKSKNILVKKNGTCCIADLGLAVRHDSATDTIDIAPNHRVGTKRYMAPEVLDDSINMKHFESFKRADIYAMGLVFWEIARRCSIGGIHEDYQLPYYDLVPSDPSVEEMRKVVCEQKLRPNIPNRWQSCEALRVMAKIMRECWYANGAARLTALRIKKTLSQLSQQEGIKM

[21] = NSG mice, IP 3 mg/kg, 10 mg/kg twice daily for 4 days
[22] = treatment day 21, IHC image analysis

c1ccc2c(-c3cnn4cc(-c5ccc(OCCN6CCOCC6)cc5)cnc34)ccnc2c1 [DMH2]
ClearanceINT [1]: 250 mL/min/kg | cell death, JL5 compared with DMH2 (H1299 lung cancer cells): same amount of cell death | chemical stability on storage (LCMS) [2]: revealed a phenolic byproduct due to morpholine side-chain hydrolysis | AUCinf ([3]; i.v.): 487 ng·h/mL | AUClast ([3]; i.v.): 485 ng·h/mL | CL ([3]; i.v.): 68 mL/min/kg | T1/2 ([3]; i.v.): 57 min | Vss ([3]; i.v.): 0.95 L/kg | AUCinf ([3]; p.o.): 729 ng·h/mL | AUClast ([3]; p.o.): 707 ng·h/mL | C0/Cmax ([3]; p.o.): 684 ng/mL | half-life ([3]; stated in discussion): 60 min | IC50 (ALK2/ACVR1 [4]): 23 nM | IC50 (ALK3/BMPR1A [5]): 92 nM | IC50 (ALK6/BMPR1B [6]): 43 nM | IC50 (BMPR2 [7]): 7.95 µM | downregulation of Id1, pTAK1, XIAP in tumor xenografts [8]: did not downregulate Id1, pTAK1, or XIAP

c1ccc2c(-c3cnn4cc(-c5ccc(OCCN6CCCCC6)cc5)cnc34)ccnc2c1 [JL5]
ClearanceINT [1]: 129 mL/min/kg | intrinsic clearance lower than that of DMH2 [1]: 48% | AUCinf ([9]; i.v., 2 mg/kg): 381 ng·h/mL | AUClast ([9]; i.v., 2 mg/kg): 349 ng·h/mL | C0/Cmax ([9]; i.v., 2 mg/kg): 568 ng/mL | CL ([9]; i.v., 2 mg/kg): 194 mL/min/kg | T1/2 ([9]; i.v., 2 mg/kg): 34.2 min | Vss ([9]; i.v., 2 mg/kg): 8.78 L/kg | AUCinf ([9]; p.o.): 1,645 hr×ng/mL | AUClast ([9]; p.o.): 1,605 hr×ng/mL | C0/Cmax ([9]; p.o.): 1,282 ng/mL | IC50 ALK2/ACVR1 (ALK2/ACVR1 [10]): single digit nanomolar | IC50 (ALK2/ACVR1 [10]; read-out: IC50 ALK2/ACVR1): 1 nM | IC50 ALK3/BMPR1A (ALK3/BMPR1A [11]): single digit nanomolar | IC50 (ALK3/BMPR1A [11]; read-out: IC50 ALK3/BMPR1A): < 5 nM | IC50 ALK6/BMPR1B (ALK6/BMPR1B [12]): single digit nanomolar | IC50 (ALK6/BMPR1B [12]; read-out: IC50 ALK6/BMPR1B): 2 nM | IC50 (BMPR2 [13]; read-out: IC50 BMPR2, ATP 10 μM): 8.51 µM | IC50 (BMPR2 [13]; read-out: IC50 for the BMP type II receptor BMPR2): ~8 µM | signs of toxicity (anorexia, lethargy, loss of weight) ([14]; 21-day studies, 10 mg/kg intraperitoneal twice daily): no signs of toxicity | blood chemistry screen vs DMSO [14, 21]: no significant difference | histological examination of livers, lungs, kidneys [14, 21]: did not reveal any evidence of toxicity | systemic toxicity (loss of appetite, anorexia, lethargy) [14, 21]: no evidence of systemic toxicity | expression of the Id1-luciferase reporter (Id1 promoter): dose-related decrease | cell death, JL5 compared with DMH2 (H1299 lung cancer cells): same amount of cell death | dead and live cells vs DMSO control (H1299 lung cancer cells; H1299, 7 days): majority of the H1299 cells treated with JL5 were dead | growth of A549 cells (A549 cells): suppressed growth | percentage of cells in late apoptosis / necrosis (Annexin V, 7-AAD) (H1299 cells [15]): significant increase in the percentage of cells in late stages of apoptosis as well as necrosis | DNA double-stranded breaks (TUNEL) (H1299 cells [16]): induces DNA double-stranded breaks | activation of caspase-3 and cleavage of PARP [17]: induced the activation of caspase-3 and cleavage of PARP | regression in tumor size (H1299 tumors [18]; 10 mg/mL, from treatment day 5 to day 14): ~ 35% | tumor cell death or proliferation (H&E, Ki67) (H1299 tumors [18]; after 21 days of treatment): No significant differences | size and weight of tumors vs vehicle control (H1299 tumors [19]; 10 mg/kg twice daily, 13 days): significant difference in the size and weight | regression in tumor size (H1299 tumors [19]; 10 mg/kg twice daily, from treatment day 7 to day 12): ~ 35% | necrotic cells compared to control tumors (H1299 tumors [19]; 13 days, H&E image analysis): twice the number of necrotic cells | cell death by H&E staining (H1299 tumors [19]; 21 days): no noteworthy histomorphological differences | proliferation of tumor cells (Ki67) (H1299 tumors [19]; 21 days): significant reduction in proliferation | increase in CD3+ cells within tumor vs DMSO control (H1299 tumors [19]; [22]): 67% | increase in CD4+ cells within tumor vs DMSO control (H1299 tumors [19]; [22]): 80% | expression of Id1 in tumors ([20]; 3 mg/mL): feedback increase in the expression of Id1 | protein expression of Id1, TAK1, XIAP in tumors ([20]; 10 mg/kg): decreased protein expression of Id1 and TAK1 but not XIAP | IC50 (ALK5/TGFβR1): 440 nM

COC(=O)C[C@H](NC(=O)[C@H](C)NC(=O)[C@@H](NC(=O)OCc1ccccc1)C(C)C)C(=O)CF [Z-VAD-FMK] (Cbz-Val-Ala-Asp(OMe)-CH2F)
effect on JL5-induced cell death (H1299 lung cancer cells): partially inhibited

CN1C(=O)C(Cc2c[nH]c3ccccc23)NC1=S (stereo not shown) [necrostatin-1]
effect on JL5-induced cell death (H1299 lung cancer cells): had no effect
